Experiments:
Assay type in all cases: functional
[1] = biological target: T1, Polyunsaturated fatty acid 5-lipoxygenase (Rattus norvegicus, UniProt P12527); assay: (§1) Inhibition of 5-lipoxygenase by measuring 5-HETE levels in RBL-1 cell-free supernatant
T1 sequence (P12527 whole entry): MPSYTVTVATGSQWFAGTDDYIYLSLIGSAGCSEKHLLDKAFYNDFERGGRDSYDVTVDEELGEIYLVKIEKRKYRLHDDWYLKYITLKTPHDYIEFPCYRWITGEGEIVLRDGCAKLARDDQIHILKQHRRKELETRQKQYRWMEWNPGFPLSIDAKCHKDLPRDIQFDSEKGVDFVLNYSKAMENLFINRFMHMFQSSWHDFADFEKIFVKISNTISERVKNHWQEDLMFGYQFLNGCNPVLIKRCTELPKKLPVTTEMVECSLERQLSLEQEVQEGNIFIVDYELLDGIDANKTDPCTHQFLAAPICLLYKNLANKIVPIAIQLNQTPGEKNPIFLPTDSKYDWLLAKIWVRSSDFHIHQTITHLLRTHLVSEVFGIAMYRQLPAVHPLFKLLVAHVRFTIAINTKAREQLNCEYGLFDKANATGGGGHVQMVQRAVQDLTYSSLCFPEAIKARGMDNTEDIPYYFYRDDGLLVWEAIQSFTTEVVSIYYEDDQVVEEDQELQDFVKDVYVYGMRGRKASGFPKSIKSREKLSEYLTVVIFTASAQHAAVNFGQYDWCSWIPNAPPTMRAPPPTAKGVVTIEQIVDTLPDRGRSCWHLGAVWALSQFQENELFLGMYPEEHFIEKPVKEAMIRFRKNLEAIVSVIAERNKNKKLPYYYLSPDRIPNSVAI
How it was run: (§2)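 Cell-free rat basophilic leukemia (RBL-1) supernatant, 150 µg protein per tube, in duplicate. Buffer: 35 mM NaH₂PO₄ pH 7.0, 5 µM ATP, 50 µM CaCl₂, 10 µM arachidonic acid. Compounds from DMSO stocks. Run at 37 °C for 10 min and stopped with citric acid. 5-HETE measured by radioimmunoassay against a standard curve. Percent change from control; some values given at 50 µM.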

Mus musculus [2] = assay: Change in arachidonic acid induced oedema in mouse ear.
How it was run: (§3)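 Male CFW Swiss Webster mice, n=6. Compound or vehicle (3:7 propylene glycol:ethanol) applied topically to the right ear, 10 µL each to outer and inner surface. After 30 min, arachidonic acid 4 mg/20 µL on the right ear and vehicle on the left.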

Mus musculus [3] = assay: Inhibition of arachidonic acid oedema in mouse ear.; how it was run: as §3
[4] = biological target: T2, Polyunsaturated fatty acid 5-lipoxygenase (Rattus norvegicus) (UniProt P12527); assay: as §1; conditions: concentration not given here; how it was run: as §2
T2 sequence (whole entry): T1 sequence (P12527 whole entry)

Compound | IC50 [1] [nM] | Change (Mus musculus [2]) [%] | ED50 (Mus musculus [3]) [mg ear-1] | inhibition [4] [%] | Change (Mus musculus [3]) [%]
O=C1c2ccccc2COc2ccc(CCC(=O)N(O)C3CCCCC3)cc21 | 2000 | -14 | – | – | –
O=C(CCCCCCCCc1ccccc1)NO | 480 | – | 2.56 | – | –
CCN(O)C(=O)C(C)c1ccc2c(c1)C(=O)c1ccccc1CO2 (configuration not stated) | – | -38 | – | 94 | –
COc1ccc2c(c1)c(CC(=O)O)c(C)n2C(=O)c1ccc(Cl)cc1 [INDOMETHACIN] | – | – | 1.63 | – | –
O=C(O)Cc1ccc2c(c1)C(=O)c1ccccc1CO2 [ISOXEPAC] | – | – | 55 | 1.5 | –
CC(=O)N(O)Cc1ccc2c(c1)C(=O)c1ccccc1CO2 | 210 | -47 | – | – | –
CCN(O)CCc1ccc2c(c1)C(=O)c1ccccc1CO2 | 480 | -50 | – | – | –
CN(O)CCc1ccc2c(c1)C(=O)c1ccccc1CO2 | – | -46 | – | – | –
CC(C)N(O)C(=O)CCc1ccc2c(c1)C(=O)c1ccccc1CO2 | 580 | -63 | – | – | –
CN(O)C(=O)C(C)(C)Cc1ccc2c(c1)C(=O)c1ccccc1CO2 | 660 | 29 | – | – | –
CC(=O)N(O)CCc1ccc2c(c1)C(=O)c1ccccc1CO2 | 190 | -61 | – | – | –
CN(O)CCCc1ccc2c(c1)C(=O)c1ccccc1CO2 | 620 | -53 | – | – | –
CC(C)N(O)CCc1ccc2c(c1)C(=O)c1ccccc1CO2 | 130 | -47 | – | – | –
CCN(O)CCc1ccc2c(c1)C(O)c1ccccc1CO2 (configuration not stated) | 450 | -47 | – | – | –
O=C1c2ccccc2COc2ccc(CC(=O)N(O)C3CCCCC3)cc21 | 670 | -29 | – | – | –
CC(C)Cc1ccc(C(C)C(=O)O)cc1 (configuration not stated) [IBUPROFEN] | – | – | – | – | -11
CC(Cc1ccc(O)c(O)c1)C(C)Cc1ccc(O)c(O)c1 (configuration not stated) [NORDIHYDROGUAIARETIC ACID] | – | – | 3.1 | – | –
CCN(O)CCc1ccc2c(c1)Cc1ccccc1CO2 | 320 | -50 | – | – | –
CN(O)C(=O)Cc1ccc2c(c1)C(=O)c1ccccc1CO2 | 1190 | -63 | – | – | –
CN(O)C(=O)CCc1ccc2c(c1)C(=O)c1ccccc1CO2 | 10 | -66 | 0.69 | – | –
CON(C)C(=O)CCc1ccc2c(c1)C(=O)c1ccccc1CO2 | > 50000 | -41 | – | – | –
CN(O)C(=O)CCc1ccc2c(c1)Cc1ccccc1CO2 | 20 | -67 | 0.7 | – | –
CC(C(=O)N(C)O)c1ccc2c(c1)C(=O)c1ccccc1CO2 (configuration not stated) | 1300 | -44 | – | – | –
CCN(O)C(=O)CCc1ccc2c(c1)C(=O)c1ccccc1CO2 | 150 | -55 | – | – | –
CC(C)N(O)C(=O)Cc1ccc2c(c1)C(=O)c1ccccc1CO2 | 1230 | -52 | – | – | –
O=C(Cc1ccc2c(c1)C(=O)c1ccccc1CO2)NO | 9000 | -19 | – | – | –
CCN(O)C(=O)Cc1ccc2c(c1)C(=O)c1ccccc1CO2 | 580 | -52 | – | – | –
